# Source: ChEMBL document CHEMBL2046296, “Synthesis and antidepressant activity of arylalkanol-piperidine derivatives as triple reuptake inhibitors” (Eur J Med Chem, 2012)
# How the values were obtained:
# [1] = target: T1, Sodium-dependent serotonin transporter (Homo sapiens, UniProt P31645); assay: Inhibition of [3H]serotonin uptake at human SERT expressed in HEK293 cells after 10 min by scintillation counting
# Target sequence in this assay (P31645 whole entry): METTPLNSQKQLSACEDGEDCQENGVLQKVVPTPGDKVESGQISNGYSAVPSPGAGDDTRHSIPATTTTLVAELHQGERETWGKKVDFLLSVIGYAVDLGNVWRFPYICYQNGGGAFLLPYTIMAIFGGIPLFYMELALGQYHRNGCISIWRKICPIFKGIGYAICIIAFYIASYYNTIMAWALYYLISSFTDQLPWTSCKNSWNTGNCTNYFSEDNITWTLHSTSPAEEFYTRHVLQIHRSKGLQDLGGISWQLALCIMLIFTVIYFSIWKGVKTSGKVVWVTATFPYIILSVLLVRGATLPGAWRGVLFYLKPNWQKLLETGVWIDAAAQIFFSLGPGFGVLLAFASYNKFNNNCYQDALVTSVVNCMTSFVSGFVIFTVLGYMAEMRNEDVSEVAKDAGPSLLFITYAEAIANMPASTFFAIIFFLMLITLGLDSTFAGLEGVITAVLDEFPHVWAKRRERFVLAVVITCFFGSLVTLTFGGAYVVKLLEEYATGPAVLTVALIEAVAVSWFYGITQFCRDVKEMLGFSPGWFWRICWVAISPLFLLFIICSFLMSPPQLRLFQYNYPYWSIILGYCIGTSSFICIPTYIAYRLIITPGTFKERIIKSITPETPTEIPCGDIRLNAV
# [2] = target: Sodium-dependent dopamine transporter (Homo sapiens, UniProt Q01959); assay: Inhibition of [3H]dopamine uptake at human DAT expressed in HEK293 cells at 10 uM after 10 mins by scintillation counting
# [3] = target: T2, Sodium-dependent noradrenaline transporter (Homo sapiens, UniProt P23975); assay: Inhibition of [3H]noradrenaline uptake at human NET expressed in HEK293 cells at 10 uM after 10 mins by scintillation counting
# [4] = target: T2, Sodium-dependent noradrenaline transporter; assay: Inhibition of [3H]noradrenaline uptake at human NET expressed in HEK293 cells after 10 mins by scintillation counting
# [5] = target: T1, Sodium-dependent serotonin transporter; assay: Inhibition of [3H]serotonin uptake at human SERT expressed in HEK293 cells at 10 uM after 10 min by scintillation counting
# Target sequence in this assay (P31645 whole entry, looked up): as the sequence (P31645 whole entry) above
# [6] = system: Mus musculus; assay: Antidepressant activity in mouse assessed as decrease in immobility at 50 mg/kg, po administered 30 mins prior to testing by tail suspension test relative to vehicle control; assay type: functional; parameters: scale not given: the % may be the effect or the level left
# In short: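 Oral doses of 10–50 mg/kg (three doses) were given once, 30 min before testing. Mice were hung by adhesive tape 1 cm from the tail tip, 75 cm above the tabletop. Immobility was recorded for 5 min, scored blind, 10–12 mice per group, against vehicle controls. One-way ANOVA with Scheffe post hoc test; p<0.05 significant.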
# [7] = system: Mus musculus; assay: Toxicity in mouse assessed as increase in locomotor activity at 50 mg/kg, po up to 5 mins relative to vehicle treated control; assay type: organism-based; parameters: dose 50 mg/kg, route oral; conditions: in vivo
# In short: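 Mice were dosed orally at 50 mg/kg and 30 min later placed singly in new 35×35×35 cm plastic cages under dim light with sound attenuation. Activity was logged by a monitoring apparatus at intervals up to 30 min, and the 5 min point was analysed. Mean ± SEM; one-way ANOVA, Scheffe post hoc, versus control.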
# Sequence of Sodium-dependent dopamine transporter (Q01959 whole entry): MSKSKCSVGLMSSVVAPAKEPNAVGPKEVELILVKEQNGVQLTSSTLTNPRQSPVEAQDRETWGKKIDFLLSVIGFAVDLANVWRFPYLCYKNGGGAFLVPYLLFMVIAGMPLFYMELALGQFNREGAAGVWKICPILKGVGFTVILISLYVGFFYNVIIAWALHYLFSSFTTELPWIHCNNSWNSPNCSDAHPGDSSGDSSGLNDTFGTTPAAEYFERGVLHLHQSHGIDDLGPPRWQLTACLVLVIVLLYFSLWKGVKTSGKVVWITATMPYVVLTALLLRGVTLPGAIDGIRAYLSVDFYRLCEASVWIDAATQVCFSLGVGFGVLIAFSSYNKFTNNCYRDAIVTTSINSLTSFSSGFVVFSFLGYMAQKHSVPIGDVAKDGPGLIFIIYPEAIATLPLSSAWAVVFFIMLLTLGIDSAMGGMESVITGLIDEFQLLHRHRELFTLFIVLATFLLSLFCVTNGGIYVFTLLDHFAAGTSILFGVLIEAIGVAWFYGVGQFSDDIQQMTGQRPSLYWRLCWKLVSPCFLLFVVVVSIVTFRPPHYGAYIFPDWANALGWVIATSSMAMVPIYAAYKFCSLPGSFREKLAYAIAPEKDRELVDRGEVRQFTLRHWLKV
# T2 sequence (P23975 whole entry): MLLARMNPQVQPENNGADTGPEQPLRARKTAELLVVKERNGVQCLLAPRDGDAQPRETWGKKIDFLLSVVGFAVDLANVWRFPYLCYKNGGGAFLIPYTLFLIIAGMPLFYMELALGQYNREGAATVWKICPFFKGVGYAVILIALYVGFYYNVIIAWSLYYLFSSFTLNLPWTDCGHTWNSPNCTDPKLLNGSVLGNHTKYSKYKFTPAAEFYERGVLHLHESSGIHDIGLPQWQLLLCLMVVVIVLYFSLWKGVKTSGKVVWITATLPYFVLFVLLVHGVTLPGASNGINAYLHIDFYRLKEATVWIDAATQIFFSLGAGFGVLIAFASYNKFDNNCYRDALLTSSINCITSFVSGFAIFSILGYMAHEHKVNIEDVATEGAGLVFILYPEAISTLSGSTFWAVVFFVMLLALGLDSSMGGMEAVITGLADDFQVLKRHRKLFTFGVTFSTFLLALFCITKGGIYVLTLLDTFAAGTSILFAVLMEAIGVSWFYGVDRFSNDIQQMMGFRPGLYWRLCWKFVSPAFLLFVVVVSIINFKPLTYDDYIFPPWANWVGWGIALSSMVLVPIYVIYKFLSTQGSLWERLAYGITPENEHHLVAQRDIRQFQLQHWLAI
structure (smiles),measurement,setting,value
COc1ccc(C(O)CCN2CC=C(Cc3ccccc3)CC2)cc1 (racemic),IC50,[1],768 nM
same,inhibition,[2],57%
same,inhibition,[3],62%
COc1ccc2cc(C(O)CCN3CCC(O)(Cc4ccccc4)CC3)ccc2c1Cl (racemic),IC50,[1],427 nM
same,IC50,[4],800 nM
same,inhibition,[2],73%
COc1ccc2cc([C@H](O)[C@H](C)N3CCC(O)(Cc4ccccc4)CC3)ccc2c1Cl (racemic),IC50,[1],357 nM
same,inhibition,[2],22%
same,inhibition,[3],55%
C[C@@H]([C@@H](O)c1ccc(Cl)c(Cl)c1)N1CC=C(Cc2ccccc2)CC1 (racemic),IC50,[1],367 nM
same,IC50,[4],531 nM
same,inhibition,[2],64%
COc1ccc(C(O)CCN2CC=C(Cc3ccccc3)CC2)cc1OC (racemic),inhibition,[2],61%
same,inhibition,[5],74%
same,inhibition,[3],63%
COc1ccc([C@H](O)[C@@H](C)N2CC=C(Cc3ccccc3)CC2)cc1 (racemic),inhibition,[2],70%
same,inhibition,[5],59%
same,inhibition,[3],62%
COc1ccc([C@H](O)[C@H](C)N2CC=C(Cc3ccccc3)CC2)cc1 (racemic),inhibition,[2],68%
same,inhibition,[5],80%
same,inhibition,[3],55%
COc1ccc2cc([C@H](O)[C@@H](C)N3CCC(O)(Cc4ccccc4)CC3)ccc2c1Cl (racemic),inhibition,[2],51%
same,inhibition,[5],80%
same,inhibition,[3],63%
C[C@@H]([C@@H](O)c1cccc(F)c1)N1CC=C(Cc2ccccc2)CC1 (racemic),inhibition,[2],70%
same,inhibition,[5],63%
same,inhibition,[3],57%
C[C@@H]([C@@H](O)c1csc2ccccc12)N1CC=C(Cc2ccccc2)CC1 (racemic),inhibition,[2],77%
same,inhibition,[5],33%
same,inhibition,[3],34%
C[C@H]([C@@H](O)c1ccc(Cl)c(Cl)c1)N1CC=C(Cc2ccccc2)CC1 (racemic),inhibition,[2],56%
same,inhibition,[5],38%
same,inhibition,[3],36%
C[C@H]([C@@H](O)c1cccc(F)c1)N1CC=C(Cc2ccccc2)CC1 (racemic),inhibition,[2],35%
same,inhibition,[5],61%
same,inhibition,[3],83%
C[C@H]([C@@H](O)c1csc2ccccc12)N1CC=C(Cc2ccccc2)CC1 (racemic),inhibition,[2],75%
same,inhibition,[5],55%
same,inhibition,[3],78%
Cc1ccc(C(O)CCN2CC=C(Cc3ccccc3)CC2)cc1 (racemic),inhibition,[2],30%
same,inhibition,[5],62%
same,inhibition,[3],83%
O=[N+]([O-])c1ccc(C(O)CCN2CC=C(Cc3ccccc3)CC2)cc1 (racemic),inhibition,[2],55%
same,inhibition,[5],65%
same,inhibition,[3],74%
OC(CCN1CC=C(Cc2ccccc2)CC1)c1ccc(Cl)cc1 (racemic),inhibition,[2],61%
same,inhibition,[5],56%
same,inhibition,[3],50%
OC(CCN1CC=C(Cc2ccccc2)CC1)c1ccc(F)cc1F (racemic),inhibition,[2],66%
same,inhibition,[5],66%
same,inhibition,[3],78%
OC(CCN1CC=C(Cc2ccccc2)CC1)c1ccc2c(c1)CCO2 (racemic),inhibition,[2],49%
same,inhibition,[5],74%
same,inhibition,[3],88%
OC(CCN1CC=C(Cc2ccccc2)CC1)c1cccs1 (racemic),inhibition,[2],52%
same,inhibition,[5],78%
same,inhibition,[3],82%
OC(CCN1CCC(O)(Cc2ccccc2)CC1)c1csc2ccccc12 (racemic),inhibition,[2],64%
same,inhibition,[5],27%
same,inhibition,[3],61%
COc1ccc(C(CN(C)C)C2(O)CCCCC2)cc1 (configuration not stated) [VENLAFAXINE],Activity,[6],63%
same,Activity,[7],Non-toxic
